# Assay results from ChEMBL document CHEMBL1177643, “Synthesis, DNA-binding ability and anticancer activity of benzothiazole/benzoxazole-pyrrolo[2,1-c][1,4]benzodiazepine conjugates” (Bioorg Med Chem, 2010).
# Legend:
# Calf thymus DNA = experiment: Binding affinity to calf thymus duplex-form DNA assessed as melting temperature at 1:5 compound/DNA ratio after 18 hrs; type: nucleic-acid assay; details: Bos taurus
# CCRF-CEM = experiment: Growth inhibition of human CCRF-CEM cells after 48 hrs by sulforhodamine B assay; type: functional
# In short: (§1)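 Dose–response in each cell line over at least five concentrations at 10-fold dilutions, with 48 h continuous exposure and sulforhodamine B read-out.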
# HL-60 = experiment: Growth inhibition of human HL-60(TB) cells after 48 hrs by sulforhodamine B assay; type: functional; details: HL-60, 48 h
# In short: (§2)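 Panel of 60 human cancer cell lines; for each compound, dose–response curves per cell line measured at a minimum of five concentrations at 10-fold dilutions. Cells exposed continuously to drug for 48 h, and growth was read out by sulforhodamine B staining.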
# K562 = experiment: Growth inhibition of human K562 cells after 48 hrs by sulforhodamine B assay; type: functional; details: K562, 48 h; in short: as §2
# MOLT-4 = experiment: Growth inhibition of human MOLT4 cells after 48 hrs by sulforhodamine B assay; type: functional; details: MOLT-4, 48 h; in short: as §2
# [1] = Growth inhibition of human […] cells after 48 hrs by sulforhodamine B assay; type: functional; in short: as §2
# SR = experiment: Growth inhibition of human SR cells after 48 hrs by sulforhodamine B assay; type: functional; in short: as §2
# A549 = experiment: Growth inhibition of human A549 cells after 48 hrs by sulforhodamine B assay; type: functional; details: A549, 48 h; in short: as §1
# EKVX = experiment: Growth inhibition of human EKVX cells after 48 hrs by sulforhodamine B assay; type: functional; in short: as §1
# HOP-62 = experiment: Growth inhibition of human HOP62 cells after 48 hrs by sulforhodamine B assay; type: functional; details: HOP-62, 48 h; in short: as §2
# HOP-92 = experiment: Growth inhibition of human HOP92 cells after 48 hrs by sulforhodamine B assay; type: functional; details: HOP-92, 48 h; in short: as §2
# NCI-H226 = experiment: Growth inhibition of human NCI-H226 cells after 48 hrs by sulforhodamine B assay; type: functional; details: NCI-H226, 48 h; in short: as §2
# NCI-H23 = experiment: Growth inhibition of human NCI-H23 cells after 48 hrs by sulforhodamine B assay; type: functional; details: NCI-H23, 48 h; in short: as §2
# NCI-H322M = experiment: Growth inhibition of human NCI-H322M cells after 48 hrs by sulforhodamine B assay; type: functional; in short: as §2
# NCI-H460 = experiment: Growth inhibition of human NCI-H460 cells after 48 hrs by sulforhodamine B assay; type: functional; details: NCI-H460, 48 h; in short: as §2
# NCI-H522 = experiment: Growth inhibition of human NCI-H522 cells after 48 hrs by sulforhodamine B assay; type: functional; details: NCI-H522, 48 h; in short: as §2
# COLO 205 = experiment: Growth inhibition of human COLO205 cells after 48 hrs by sulforhodamine B assay; type: functional; details: COLO 205, 48 h; in short: as §1
# HCC 2998 = experiment: Growth inhibition of human HCC2998 cells after 48 hrs by sulforhodamine B assay; type: functional; details: HCC 2998, 48 h; in short: as §2
# HCT-116 = experiment: Growth inhibition of human HCT116 cells after 48 hrs by sulforhodamine B assay; type: functional; details: HCT-116, 48 h; in short: as §2
# HCT-15 = experiment: Growth inhibition of human HCT15 cells after 48 hrs by sulforhodamine B assay; type: functional; details: HCT-15, 48 h; in short: as §2
# HT-29 = experiment: Growth inhibition of human HT-29 cells after 48 hrs by sulforhodamine B assay; type: functional; details: HT-29, 48 h; in short: as §2
# KM12 = experiment: Growth inhibition of human KM12 cells after 48 hrs by sulforhodamine B assay; type: functional; details: KM12, 48 h; in short: as §2
# SW-620 = experiment: Growth inhibition of human SW620 cells after 48 hrs by sulforhodamine B assay; type: functional; details: SW-620, 48 h; in short: as §2
# SF-268 = experiment: Growth inhibition of human SF268 cells after 48 hrs by sulforhodamine B assay; type: functional; details: SF-268, 48 h; in short: as §2
# SF-295 = experiment: Growth inhibition of human SF295 cells after 48 hrs by sulforhodamine B assay; type: functional; details: SF-295, 48 h; in short: as §2
# SF-539 = experiment: Growth inhibition of human SF539 cells after 48 hrs by sulforhodamine B assay; type: functional; details: SF-539, 48 h; in short: as §2
# SNB-19 = experiment: Growth inhibition of human SNB19 cells after 48 hrs by sulforhodamine B assay; type: functional; details: SNB-19, 48 h; in short: as §2
# SNB-75 = experiment: Growth inhibition of human SNB75 cells after 48 hrs by sulforhodamine B assay; type: functional; details: SNB-75, 48 h; in short: as §2
# U-251 = experiment: Growth inhibition of human U251 cells after 48 hrs by sulforhodamine B assay; type: functional; details: U-251, 48 h; in short: as §2
# LOX IMVI = experiment: Growth inhibition of human LOXIMVI cells after 48 hrs by sulforhodamine B assay; type: functional; in short: as §2
# Malme-3M = experiment: Growth inhibition of human MALME-3M cells after 48 hrs by sulforhodamine B assay; type: functional; in short: as §2
# M14 = experiment: Growth inhibition of human M14 cells after 48 hrs by sulforhodamine B assay; type: functional; details: M14, 48 h; in short: as §2
# SK-MEL-2 = experiment: Growth inhibition of human SK-MEL-2 cells after 48 hrs by sulforhodamine B assay; type: functional; details: SK-MEL-2, 48 h; in short: as §2
# SK-MEL-28 = experiment: Growth inhibition of human SK-MEL-28 cells after 48 hrs by sulforhodamine B assay; type: functional; details: SK-MEL-28, 48 h; in short: as §2
# SK-MEL-5 = experiment: Growth inhibition of human SK-MEL-5 cells after 48 hrs by sulforhodamine B assay; type: functional; details: SK-MEL-5, 48 h; in short: as §2
# UACC-257 = experiment: Growth inhibition of human UACC257 cells after 48 hrs by sulforhodamine B assay; type: functional; details: UACC-257, 48 h; in short: as §2
# UACC-62 = experiment: Growth inhibition of human UACC62 cells after 48 hrs by sulforhodamine B assay; type: functional; details: UACC-62, 48 h; in short: as §2
# IGROV-1 = experiment: Growth inhibition of human IGROV1 cells after 48 hrs by sulforhodamine B assay; type: functional; details: IGROV-1, 48 h; in short: as §2
# OVCAR-3 = experiment: Growth inhibition of human OVCAR-3 cells after 48 hrs by sulforhodamine B assay; type: functional; details: OVCAR-3, 48 h; in short: as §2
# OVCAR-4 = experiment: Growth inhibition of human OVCAR4 cells after 48 hrs by sulforhodamine B assay; type: functional; details: OVCAR-4, 48 h; in short: as §2
# OVCAR-5 = experiment: Growth inhibition of human OVCAR5 cells after 48 hrs by sulforhodamine B assay; type: functional; details: OVCAR-5, 48 h; in short: as §2
# OVCAR-8 = experiment: Growth inhibition of human OVCAR8 cells after 48 hrs by sulforhodamine B assay; type: functional; details: OVCAR-8, 48 h; in short: as §2
# SK-OV-3 = experiment: Growth inhibition of human SKOV3 cells after 48 hrs by sulforhodamine B assay; type: functional; details: SK-OV-3, 48 h; in short: as §2
# 786-0 = experiment: Growth inhibition of human 786-0 cells after 48 hrs by sulforhodamine B assay; type: functional; details: 786-0, 48 h; in short: as §1
# A498 = experiment: Growth inhibition of human A498 cells after 48 hrs by sulforhodamine B assay; type: functional; details: A498, 48 h; in short: as §1
# ACHN = experiment: Growth inhibition of human ACHN cells after 48 hrs by sulforhodamine B assay; type: functional; in short: as §1
# CAKI-1 = experiment: Growth inhibition of human Caki1 cells after 48 hrs by sulforhodamine B assay; type: functional; details: CAKI-1, 48 h; in short: as §1
# RXF 393 = experiment: Growth inhibition of human RXF393 cells after 48 hrs by sulforhodamine B assay; type: functional; details: RXF 393, 48 h; in short: as §2
# SN12C = experiment: Growth inhibition of human SN12C cells after 48 hrs by sulforhodamine B assay; type: functional; in short: as §2
# TK-10 = experiment: Growth inhibition of human TK10 cells after 48 hrs by sulforhodamine B assay; type: functional; details: TK-10, 48 h; in short: as §2
# UO-31 = experiment: Growth inhibition of human UO31 cells after 48 hrs by sulforhodamine B assay; type: functional; details: UO-31, 48 h; in short: as §2
# PC-3 = experiment: Growth inhibition of human PC3 cells after 48 hrs by sulforhodamine B assay; type: functional; details: PC-3, 48 h; in short: as §2
# DU-145 = experiment: Growth inhibition of human DU145 cells after 48 hrs by sulforhodamine B assay; type: functional; details: DU-145, 48 h; in short: as §1
# MCF7 = experiment: Growth inhibition of human MCF7 cells after 48 hrs by sulforhodamine B assay; type: functional; details: MCF7, 48 h; in short: as §2
# NCI/ADR-RES = experiment: Growth inhibition of human NCI/ADR-RES cells after 48 hrs by sulforhodamine B assay; type: functional; in short: as §2
# MDA-MB-231 = experiment: Growth inhibition of human MDA-MB-231 cells after 48 hrs by sulforhodamine B assay; type: functional; details: MDA-MB-231, 48 h; in short: as §2
# Hs-578T = experiment: Growth inhibition of human Hs 578T cells after 48 hrs by sulforhodamine B assay; type: functional; in short: as §2
# MDA-MB-435 = experiment: Growth inhibition of human MDA-MB-435 cells after 48 hrs by sulforhodamine B assay; type: functional; details: MDA-MB-435, 48 h; in short: as §2
# BT-549 = experiment: Growth inhibition of human BT549 cells after 48 hrs by sulforhodamine B assay; type: functional; details: BT-549, 48 h; in short: as §1
# T47D = experiment: Growth inhibition of human T47D cells after 48 hrs by sulforhodamine B assay; type: functional; in short: as §2
smiles,measurement,setting,value
COc1cc2c(cc1OCCCCCOc1ccc(-c3nc4ccccc4s3)cc1)N=C[C@@H]1CCCN1C2=O,ΔTm,Calf thymus DNA,4.3 °C
same,GI50,CCRF-CEM,269 nM
same,GI50,HL-60,562 nM
same,GI50,K562,363 nM
same,GI50,MOLT-4,282 nM
same,GI50,[1],398 nM
same,GI50,SR,19.1 nM
same,GI50,A549,2570 nM
same,GI50,EKVX,1550 nM
same,GI50,HOP-62,407 nM
same,GI50,HOP-92,269 nM
same,GI50,NCI-H226,1510 nM
same,GI50,NCI-H23,891 nM
same,GI50,NCI-H322M,1950 nM
same,GI50,NCI-H460,347 nM
same,GI50,NCI-H522,550 nM
same,GI50,COLO 205,389 nM
same,GI50,HCC 2998,631 nM
same,GI50,HCT-116,347 nM
same,GI50,HCT-15,933 nM
same,GI50,HT-29,457 nM
same,GI50,KM12,1550 nM
same,GI50,SW-620,1020 nM
same,GI50,SF-268,3240 nM
same,GI50,SF-295,776 nM
same,GI50,SF-539,479 nM
same,GI50,SNB-19,2950 nM
same,GI50,SNB-75,1200 nM
same,GI50,U-251,457 nM
same,GI50,LOX IMVI,240 nM
same,GI50,Malme-3M,1230 nM
same,GI50,M14,324 nM
same,GI50,SK-MEL-2,1550 nM
same,GI50,SK-MEL-28,3890 nM
same,GI50,SK-MEL-5,339 nM
same,GI50,UACC-257,2240 nM
same,GI50,UACC-62,1170 nM
same,GI50,IGROV-1,2690 nM
same,GI50,OVCAR-3,741 nM
same,GI50,OVCAR-4,2140 nM
same,GI50,OVCAR-5,661 nM
same,GI50,OVCAR-8,813 nM
same,GI50,SK-OV-3,2570 nM
same,GI50,786-0,263 nM
same,GI50,A498,2240 nM
same,GI50,ACHN,1100 nM
same,GI50,CAKI-1,513 nM
same,GI50,RXF 393,200 nM
same,GI50,SN12C,813 nM
same,GI50,TK-10,3470 nM
same,GI50,UO-31,724 nM
same,GI50,PC-3,234 nM
same,GI50,DU-145,355 nM
same,GI50,MCF7,331 nM
same,GI50,NCI/ADR-RES,1120 nM
same,GI50,MDA-MB-231,263 nM
same,GI50,Hs-578T,1320 nM
same,GI50,MDA-MB-435,1380 nM
same,GI50,BT-549,229 nM
same,GI50,T47D,234 nM
